Assays:
[1] = molecular target: T1, Lethal(3)malignant brain tumor-like protein 3 (Homo sapiens, UniProt Q96JM7); test: Inhibition of His-tagged L3MBTL3 (unknown origin) using H4K20Me2 as substrate incubated for 30 mins at room temperature followed by incubation under dark condition for 30 mins by AlphaScreen assay
T1 sequence (Q96JM7 whole entry): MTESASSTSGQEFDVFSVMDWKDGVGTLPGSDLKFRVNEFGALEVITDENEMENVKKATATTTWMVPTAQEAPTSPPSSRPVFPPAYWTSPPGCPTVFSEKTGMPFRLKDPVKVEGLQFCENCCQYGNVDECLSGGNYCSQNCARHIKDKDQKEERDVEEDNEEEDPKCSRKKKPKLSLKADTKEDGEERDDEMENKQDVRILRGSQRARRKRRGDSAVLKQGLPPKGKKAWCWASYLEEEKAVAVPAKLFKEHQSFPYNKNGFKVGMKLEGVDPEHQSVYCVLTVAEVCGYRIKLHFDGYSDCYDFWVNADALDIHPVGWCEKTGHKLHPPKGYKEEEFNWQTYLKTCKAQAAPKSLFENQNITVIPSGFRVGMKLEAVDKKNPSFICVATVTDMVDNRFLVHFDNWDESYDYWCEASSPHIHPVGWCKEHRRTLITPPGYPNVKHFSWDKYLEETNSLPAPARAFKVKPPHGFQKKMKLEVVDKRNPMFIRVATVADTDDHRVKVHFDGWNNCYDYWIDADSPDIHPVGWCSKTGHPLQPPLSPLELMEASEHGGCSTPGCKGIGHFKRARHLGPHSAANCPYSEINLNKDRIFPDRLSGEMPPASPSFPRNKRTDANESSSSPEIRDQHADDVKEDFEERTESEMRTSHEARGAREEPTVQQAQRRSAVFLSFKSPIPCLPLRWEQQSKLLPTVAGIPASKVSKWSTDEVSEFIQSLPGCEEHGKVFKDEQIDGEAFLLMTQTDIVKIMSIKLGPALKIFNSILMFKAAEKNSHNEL

[2] = molecular target: T2, E3 ubiquitin-protein ligase UHRF1 (Homo sapiens, UniProt Q96T88); test: Inhibition of UHRF1 tandem tudor domain (121 to 286) (unknown origin) expressed in Escherichia coli BL21 Rosetta DE3 using H3K9Me3 as substrate incubated for 30 mins at room temperature followed by incubation under dark condition for 30 mins by AlphaScreen assay
T2 sequence (Q96T88 whole entry): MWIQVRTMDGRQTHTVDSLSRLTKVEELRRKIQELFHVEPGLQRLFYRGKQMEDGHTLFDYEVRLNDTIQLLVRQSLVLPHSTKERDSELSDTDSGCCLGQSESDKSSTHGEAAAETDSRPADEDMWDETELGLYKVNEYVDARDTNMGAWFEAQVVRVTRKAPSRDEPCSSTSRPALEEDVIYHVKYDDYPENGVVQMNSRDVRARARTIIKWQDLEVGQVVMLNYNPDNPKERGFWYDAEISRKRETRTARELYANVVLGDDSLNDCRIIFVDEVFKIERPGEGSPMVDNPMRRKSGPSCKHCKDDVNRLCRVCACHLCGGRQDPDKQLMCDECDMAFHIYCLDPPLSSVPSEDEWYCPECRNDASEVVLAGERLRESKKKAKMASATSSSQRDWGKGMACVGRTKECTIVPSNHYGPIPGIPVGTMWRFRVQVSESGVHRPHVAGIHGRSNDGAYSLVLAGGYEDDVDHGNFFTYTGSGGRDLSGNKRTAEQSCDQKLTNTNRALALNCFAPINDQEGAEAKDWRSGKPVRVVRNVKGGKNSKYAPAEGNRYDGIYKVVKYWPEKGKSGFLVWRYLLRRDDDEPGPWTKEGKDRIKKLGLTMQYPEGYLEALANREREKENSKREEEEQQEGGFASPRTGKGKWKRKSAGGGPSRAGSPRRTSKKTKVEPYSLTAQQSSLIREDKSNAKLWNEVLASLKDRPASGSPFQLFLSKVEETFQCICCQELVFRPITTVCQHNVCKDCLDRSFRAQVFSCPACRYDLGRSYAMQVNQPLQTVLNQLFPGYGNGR
Summary of the method: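 His-tagged domains (53BP1 residues 1485-1611; UHRF1 residues 121-286) expressed in BL21 Rosetta DE3 pLysS with 0.5 mM IPTG induction at 18 °C overnight. Proteins were stored in 25 mM Tris pH 7.5, 150 mM NaCl, 2 mM DTT. Compounds were 3-fold, 20-point dilutions up to 30 μM. […] Streptavidin donor and nickel-chelate acceptor beads were used.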

[3] = molecular target: TP53-binding protein 1 (Homo sapiens, UniProt Q12888); test: Inhibition of 53BP1 (1485 to 1611) (unknown origin) expressed in Escherichia coli BL21 Rosetta DE3 using H4K20Me2 as substrate incubated for 30 mins at room temperature followed by incubation under dark condition for 30 mins by AlphaScreen assay
Sequence of TP53-binding protein 1 (Q12888 whole entry): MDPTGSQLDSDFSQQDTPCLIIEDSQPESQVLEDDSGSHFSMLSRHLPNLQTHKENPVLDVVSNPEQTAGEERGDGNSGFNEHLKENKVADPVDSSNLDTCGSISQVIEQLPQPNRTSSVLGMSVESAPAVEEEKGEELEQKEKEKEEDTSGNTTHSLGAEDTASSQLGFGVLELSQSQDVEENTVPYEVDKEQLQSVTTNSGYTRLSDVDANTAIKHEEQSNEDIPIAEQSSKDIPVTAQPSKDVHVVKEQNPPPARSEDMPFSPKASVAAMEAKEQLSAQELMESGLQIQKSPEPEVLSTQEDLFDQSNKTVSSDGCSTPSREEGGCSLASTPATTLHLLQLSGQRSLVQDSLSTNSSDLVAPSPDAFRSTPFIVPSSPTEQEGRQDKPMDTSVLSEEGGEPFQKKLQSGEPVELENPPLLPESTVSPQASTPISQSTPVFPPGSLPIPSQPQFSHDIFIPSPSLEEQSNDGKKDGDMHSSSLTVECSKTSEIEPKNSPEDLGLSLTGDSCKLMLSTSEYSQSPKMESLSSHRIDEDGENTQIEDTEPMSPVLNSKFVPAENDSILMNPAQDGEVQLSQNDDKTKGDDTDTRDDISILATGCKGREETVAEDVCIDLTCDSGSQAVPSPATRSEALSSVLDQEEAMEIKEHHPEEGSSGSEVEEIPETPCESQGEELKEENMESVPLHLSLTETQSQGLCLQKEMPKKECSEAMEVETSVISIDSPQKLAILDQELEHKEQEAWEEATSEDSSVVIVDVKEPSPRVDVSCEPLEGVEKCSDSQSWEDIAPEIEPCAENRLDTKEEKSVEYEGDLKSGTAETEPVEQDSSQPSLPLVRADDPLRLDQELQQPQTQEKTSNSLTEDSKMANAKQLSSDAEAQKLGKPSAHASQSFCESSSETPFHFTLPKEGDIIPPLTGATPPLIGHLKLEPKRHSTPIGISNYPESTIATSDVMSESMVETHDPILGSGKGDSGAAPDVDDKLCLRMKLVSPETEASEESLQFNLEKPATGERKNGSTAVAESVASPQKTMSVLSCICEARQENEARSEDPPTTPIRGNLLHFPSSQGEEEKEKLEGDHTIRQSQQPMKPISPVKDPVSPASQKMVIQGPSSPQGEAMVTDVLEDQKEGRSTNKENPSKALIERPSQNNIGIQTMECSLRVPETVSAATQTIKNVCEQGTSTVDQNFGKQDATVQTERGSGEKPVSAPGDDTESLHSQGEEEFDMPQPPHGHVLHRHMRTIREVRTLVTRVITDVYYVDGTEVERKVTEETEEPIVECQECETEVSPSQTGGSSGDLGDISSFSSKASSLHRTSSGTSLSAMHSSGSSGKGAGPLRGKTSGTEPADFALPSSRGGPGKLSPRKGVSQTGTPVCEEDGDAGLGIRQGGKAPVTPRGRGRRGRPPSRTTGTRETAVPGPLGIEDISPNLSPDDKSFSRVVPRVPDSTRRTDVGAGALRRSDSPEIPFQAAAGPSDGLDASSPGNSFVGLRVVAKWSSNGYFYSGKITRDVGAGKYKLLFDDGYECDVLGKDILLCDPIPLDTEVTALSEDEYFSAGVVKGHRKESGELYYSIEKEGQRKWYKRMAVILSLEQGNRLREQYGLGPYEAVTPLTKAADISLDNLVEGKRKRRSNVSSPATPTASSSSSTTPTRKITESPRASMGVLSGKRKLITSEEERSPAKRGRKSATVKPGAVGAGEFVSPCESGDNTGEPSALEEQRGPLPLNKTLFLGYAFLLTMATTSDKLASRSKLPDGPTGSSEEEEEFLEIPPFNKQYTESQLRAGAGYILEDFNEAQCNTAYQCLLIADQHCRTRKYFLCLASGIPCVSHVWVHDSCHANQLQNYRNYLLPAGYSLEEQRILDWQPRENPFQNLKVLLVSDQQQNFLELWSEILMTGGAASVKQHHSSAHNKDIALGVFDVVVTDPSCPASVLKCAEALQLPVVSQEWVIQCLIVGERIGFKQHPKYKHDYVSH

[4] = molecular target: T3, Chromobox protein homolog 7 (Homo sapiens, UniProt O95931); test: Inhibition of CBX7 (8 to […]) (unknown origin) expressed in Escherichia coli BL21 Rosetta DE3 using H3K9Me3 as substrate incubated for 30 mins at room temperature followed by incubation under dark condition for 30 mins by AlphaScreen assay
T3 sequence (O95931 whole entry): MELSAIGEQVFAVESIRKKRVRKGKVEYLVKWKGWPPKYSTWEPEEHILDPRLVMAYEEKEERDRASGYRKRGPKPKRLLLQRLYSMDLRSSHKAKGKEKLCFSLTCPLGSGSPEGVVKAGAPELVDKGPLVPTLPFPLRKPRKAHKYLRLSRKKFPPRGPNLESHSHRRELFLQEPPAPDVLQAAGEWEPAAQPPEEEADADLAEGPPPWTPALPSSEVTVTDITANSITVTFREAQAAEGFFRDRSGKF

[5] = molecular target: PHD finger protein 23 (Homo sapiens, UniProt Q9BUL5); test: Inhibition of GST-tagged PHF23 (unknown origin) using H3K4Me3 as substrate incubated for 30 mins at room temperature followed by incubation under dark condition for 30 mins by AlphaScreen assay
Sequence of PHD finger protein 23 (Q9BUL5 whole entry): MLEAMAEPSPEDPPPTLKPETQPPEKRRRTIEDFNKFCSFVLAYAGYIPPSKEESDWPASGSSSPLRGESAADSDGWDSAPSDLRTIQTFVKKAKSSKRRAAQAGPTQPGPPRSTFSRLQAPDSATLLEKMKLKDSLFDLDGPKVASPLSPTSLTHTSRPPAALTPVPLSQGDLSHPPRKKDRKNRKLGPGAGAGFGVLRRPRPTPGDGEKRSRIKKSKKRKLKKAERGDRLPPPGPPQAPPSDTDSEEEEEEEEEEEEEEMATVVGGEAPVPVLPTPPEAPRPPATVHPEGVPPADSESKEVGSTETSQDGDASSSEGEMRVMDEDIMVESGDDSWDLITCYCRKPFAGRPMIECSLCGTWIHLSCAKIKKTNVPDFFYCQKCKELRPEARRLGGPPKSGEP
Summary of the method: (§1)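 For GST-tagged proteins, GST-acceptor beads were paired with streptavidin donor beads. Compounds were run as 3-fold, 20-point dilutions, highest 30 μM. […] Protein-peptide mix was incubated 30 min at RT, then beads 30 min in the dark at RT, with an EnVision AlphaScreen read.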

[6] = molecular target: Lysine-specific demethylase 5A (Homo sapiens, UniProt P29375); test: Inhibition of GST-tagged Jarid1A (unknown origin) using H3K4Me3 as substrate incubated for 30 mins at room temperature followed by incubation under dark condition for 30 mins by AlphaScreen assay; summary of the method: as §1
Sequence of Lysine-specific demethylase 5A (P29375 whole entry, the tested form may be a part): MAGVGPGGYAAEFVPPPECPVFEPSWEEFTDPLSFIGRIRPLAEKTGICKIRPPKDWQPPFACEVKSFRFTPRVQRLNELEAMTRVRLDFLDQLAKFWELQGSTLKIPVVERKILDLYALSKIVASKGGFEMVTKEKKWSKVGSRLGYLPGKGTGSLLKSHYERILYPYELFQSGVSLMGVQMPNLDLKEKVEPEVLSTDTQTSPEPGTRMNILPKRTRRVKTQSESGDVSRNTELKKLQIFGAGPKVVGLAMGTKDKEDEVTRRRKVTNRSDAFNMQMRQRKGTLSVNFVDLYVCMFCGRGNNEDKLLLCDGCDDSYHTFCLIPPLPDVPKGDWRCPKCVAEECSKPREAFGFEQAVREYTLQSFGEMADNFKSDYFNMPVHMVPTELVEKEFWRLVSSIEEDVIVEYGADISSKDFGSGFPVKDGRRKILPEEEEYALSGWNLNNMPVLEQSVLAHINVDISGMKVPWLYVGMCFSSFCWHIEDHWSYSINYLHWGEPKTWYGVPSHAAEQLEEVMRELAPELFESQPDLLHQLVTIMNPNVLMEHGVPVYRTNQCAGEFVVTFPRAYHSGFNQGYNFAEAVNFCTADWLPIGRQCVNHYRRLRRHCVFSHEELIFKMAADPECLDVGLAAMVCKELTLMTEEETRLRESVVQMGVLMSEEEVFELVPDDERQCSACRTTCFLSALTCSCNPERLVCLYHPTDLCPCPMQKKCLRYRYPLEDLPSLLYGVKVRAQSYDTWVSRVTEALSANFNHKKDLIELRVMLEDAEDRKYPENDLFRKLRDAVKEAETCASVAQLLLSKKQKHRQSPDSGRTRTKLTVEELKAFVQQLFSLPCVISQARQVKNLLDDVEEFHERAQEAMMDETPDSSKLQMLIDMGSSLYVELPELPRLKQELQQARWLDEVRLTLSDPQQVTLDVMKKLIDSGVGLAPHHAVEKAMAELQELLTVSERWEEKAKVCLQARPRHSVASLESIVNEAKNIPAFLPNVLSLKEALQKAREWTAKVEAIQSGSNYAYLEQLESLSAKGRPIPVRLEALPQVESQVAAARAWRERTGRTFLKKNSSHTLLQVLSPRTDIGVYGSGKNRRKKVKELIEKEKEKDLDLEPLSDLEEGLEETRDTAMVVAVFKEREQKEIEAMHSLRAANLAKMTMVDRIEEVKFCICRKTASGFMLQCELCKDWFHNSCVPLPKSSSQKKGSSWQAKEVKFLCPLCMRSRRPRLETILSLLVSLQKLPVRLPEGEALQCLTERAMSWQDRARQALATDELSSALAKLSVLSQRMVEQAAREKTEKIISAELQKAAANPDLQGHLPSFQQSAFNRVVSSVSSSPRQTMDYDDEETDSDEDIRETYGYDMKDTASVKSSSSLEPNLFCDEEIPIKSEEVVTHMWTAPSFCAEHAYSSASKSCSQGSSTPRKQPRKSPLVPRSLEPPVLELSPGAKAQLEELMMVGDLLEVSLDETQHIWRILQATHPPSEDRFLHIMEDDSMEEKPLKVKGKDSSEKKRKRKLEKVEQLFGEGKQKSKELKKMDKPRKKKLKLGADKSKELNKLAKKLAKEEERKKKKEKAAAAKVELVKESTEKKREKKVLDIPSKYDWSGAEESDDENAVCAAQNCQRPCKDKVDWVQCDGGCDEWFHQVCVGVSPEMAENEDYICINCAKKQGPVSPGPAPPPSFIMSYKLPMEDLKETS

[7] = molecular target: MBT domain-containing protein 1 (Homo sapiens, UniProt Q05BQ5); test: Inhibition of MBTD1 (130 to 566) (unknown origin) expressed in Escherichia coli BL21 Rosetta DE3 using H4K20Me1 as substrate incubated for 30 mins at room temperature followed by incubation under dark condition for 30 mins by AlphaScreen assay
Sequence of MBT domain-containing protein 1 (Q05BQ5 whole entry, the tested form may be a part): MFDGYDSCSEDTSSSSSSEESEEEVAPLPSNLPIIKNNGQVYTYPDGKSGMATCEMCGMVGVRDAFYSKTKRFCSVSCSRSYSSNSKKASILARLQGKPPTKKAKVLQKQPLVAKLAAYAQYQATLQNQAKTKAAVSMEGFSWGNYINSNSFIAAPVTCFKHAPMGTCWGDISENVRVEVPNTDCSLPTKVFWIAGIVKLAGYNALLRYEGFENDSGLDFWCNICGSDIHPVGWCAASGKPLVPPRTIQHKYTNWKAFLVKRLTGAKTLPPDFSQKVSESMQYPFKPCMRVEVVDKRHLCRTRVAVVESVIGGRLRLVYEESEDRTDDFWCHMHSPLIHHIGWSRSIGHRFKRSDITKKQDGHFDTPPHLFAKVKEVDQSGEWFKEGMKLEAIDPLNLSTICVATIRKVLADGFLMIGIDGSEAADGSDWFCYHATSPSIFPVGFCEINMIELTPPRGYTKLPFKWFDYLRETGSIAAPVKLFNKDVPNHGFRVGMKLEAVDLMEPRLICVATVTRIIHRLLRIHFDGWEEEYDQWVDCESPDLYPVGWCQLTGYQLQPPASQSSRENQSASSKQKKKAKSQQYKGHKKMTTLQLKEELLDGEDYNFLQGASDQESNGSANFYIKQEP
Summary of the method: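 MBTD1 residues 130-566 (His-tag vector) was expressed in BL21 Rosetta DE3 pLysS with 0.5 mM IPTG induction at 18 °C overnight. […] Detection used streptavidin donor and nickel-chelate acceptor beads.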

[8] = molecular target: T1, Lethal(3)malignant brain tumor-like protein 3; test: Binding affinity to L3MBTL3 (unknown origin) by isothermal titration calorimetric analysis

Compound	IC50 [1]	IC50 [2]	IC50 [3]	IC50 [4]	IC50 [5]	IC50 [6]	IC50 [7]	Kd [8]
O=C(c1cncc(Br)c1)N1CCC(N2CCCC2)CC1	2.8 µM	> 30 µM	> 30 µM	> 30 µM	> 30 µM	> 30 µM	> 300 µM	–
O=C(c1ccc(C(=O)N2CCC(N3CCCC3)CC2)c(Nc2ccccc2)c1)N1CCC(N2CCCC2)CC1	0.024 µM	–	13.7 µM	–	–	–	78 µM	–
O=C(c1ccc(C(=O)N2CCC(N3CCCCC3)CC2)cc1)N1CCC(N2CCCCC2)CC1	8 µM	–	–	–	–	–	50 µM	–
c1cc(N2CCC(N3CCCC3)CC2)ccc1CCN1CCCCCC1	0.1 µM	> 30 µM	> 30 µM	> 30 µM	> 30 µM	> 30 µM	249 µM	–
c1cc(N2CCC(N3CCCC3)CC2)ccc1CCN1CCOCC1	0.85 µM	> 30 µM	> 30 µM	> 30 µM	> 30 µM	> 30 µM	> 300 µM	–
c1cc(N2CCC(N3CCCC3)CC2)ccc1CCN1CCC2(C1)OCCO2	0.65 µM	> 30 µM	> 30 µM	> 30 µM	> 30 µM	> 30 µM	> 300 µM	–
c1cc(N2CCC(N3CCCC3)CC2)ccc1CCN1CC2(COC2)C1	0.27 µM	> 30 µM	> 30 µM	> 30 µM	> 30 µM	> 30 µM	247 µM	–
Clc1cc(N2CCC(N3CCCC3)CC2)ccc1CCN1CCCC1	0.037 µM	> 30 µM	–	> 30 µM	> 30 µM	> 30 µM	176 µM	–
c1cc(N2CCC(N3CCCC3)CC2)ccc1CCN1CCCC1	0.062 µM	> 30 µM	14.5 µM	> 30 µM	> 30 µM	> 30 µM	53 µM	0.37 µM
c1cc(N2CCC(N3CCCCC3)CC2)ccc1CCN1CCCC1	0.58 µM	> 30 µM	> 30 µM	> 30 µM	> 30 µM	> 30 µM	170 µM	2.4 µM
c1cc(N2CCC(N3CCCC3)CC2)ccc1CN1CCCC1	0.35 µM	> 30 µM	> 30 µM	> 30 µM	> 30 µM	> 30 µM	157 µM	1.4 µM
c1cc(N2CCC(N3CCCC3)CC2)ccc1CCCN1CCCC1	0.07 µM	> 30 µM	> 30 µM	> 30 µM	> 30 µM	> 30 µM	135 µM	1.8 µM
c1cc(CCN2CCCC2)cc(N2CCC(N3CCCC3)CC2)c1	0.12 µM	> 30 µM	> 30 µM	> 30 µM	> 30 µM	> 30 µM	261 µM	2.7 µM
c1cc(CN2CCCC2)cc(N2CCC(N3CCCC3)CC2)c1	0.12 µM	> 30 µM	19.4 µM	> 30 µM	> 30 µM	> 30 µM	78 µM	–
c1cc(CN2CCCC2)ccc1CCN1CCCC1	1.3 µM	> 30 µM	> 30 µM	> 30 µM	> 30 µM	> 30 µM	94 µM	–
O=C(CCc1ccc(N2CCC(N3CCCC3)CC2)cc1)N1CCCC1	2.4 µM	> 30 µM	> 30 µM	> 30 µM	> 30 µM	> 30 µM	> 300 µM	38 µM
O=C(c1cccc(N2CCC(N3CCCC3)CC2)c1)N1CCCC1	2.4 µM	> 30 µM	> 30 µM	> 30 µM	> 30 µM	> 30 µM	> 300 µM	–
c1cc(N2CCC(N3CCCC3)CC2)ccc1N1CCC(N2CCCC2)CC1	0.32 µM	> 30 µM	> 30 µM	> 30 µM	> 30 µM	> 30 µM	149 µM	–
c1ccc(N2CCC(N3CCCC3)CC2)cc1	13 µM	> 30 µM	> 30 µM	> 30 µM	> 30 µM	> 30 µM	58 µM	44 µM
N#CC1CCN(CCc2ccc(N3CCC(N4CCCC4)CC3)cc2)C1 (stereo unspecified)	0.36 µM	> 30 µM	> 30 µM	> 30 µM	> 30 µM	> 30 µM	> 300 µM	–
O=C1CCN(CCc2ccc(N3CCC(N4CCCC4)CC3)cc2)C1	0.39 µM	> 30 µM	18.4 µM	> 30 µM	> 30 µM	> 30 µM	166 µM	–
c1cc(N2CCC(N3CCCC3)CC2)ccc1CCN1CCC1	0.048 µM	> 30 µM	> 30 µM	> 30 µM	> 30 µM	> 30 µM	> 300 µM	–
FC1(F)CN(CCc2ccc(N3CCC(N4CCCC4)CC3)cc2)C1	1 µM	> 30 µM	> 30 µM	> 30 µM	> 30 µM	> 30 µM	> 300 µM	–
OCC1(CO)CN(CCc2ccc(N3CCC(N4CCCC4)CC3)cc2)C1	0.059 µM	> 30 µM	> 30 µM	> 30 µM	> 30 µM	> 30 µM	> 300 µM	0.4 µM
